Experimental findings from ChEMBL document CHEMBL4007420, “Structural Optimization and Pharmacological Evaluation of Inhibitors Targeting Dual-Specificity Tyrosine Phosphorylation-Regulated Kinases (DYRK) and CDC-like kinases (CLK) in Glioblastoma” (J Med Chem, 2017) are described below.

pEC50, pIC50: −log10 of the molar value. Calls of active or inactive are those of the source. The rule behind the calls is not given here.

The subject of assay [1] is A 172. As to the kind of experiment: Cytotoxicity against human A172 cells assessed as reduction in cell viability after 3 days by Alamar blue assay. In kind it is functional, cell-based. Particulars: A 172, 72 h.
Assay [2] deals with A 172. The assay is described as follows: Antiinvasive activity in human A172 cells measured up to 20 hrs by matrigel assay. The class given is functional, cell-based.
Assay [3] in a line: Antimigratory activity in patient-derived RN1 cells at 5 uM measured up to 20 hrs by wound scratch assay. The class given is functional. To be noted: Homo sapiens, RN1, 20 h. Summed up:
(§1)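 Wound-healing migration assay: cell movement across the wound is measured as velocity (µm/h). Compounds were tested at 0, 1.0, 5.0 and 10.0 µM. Values are mean ± SEM of 3 independent experiments.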

Assay [4] has as its system A 172. The assay is described as follows: Antiinvasive activity in human A172 cells assessed as velocity of invasion at 5 uM measured up to 20 hrs by matrigel assay (reference value: 2659 to 3047 micrometer/hr). In kind it is functional.
Assay [5] deals with T1, Dual specificity tyrosine-phosphorylation-regulated kinase 2 (Homo sapiens, UniProt Q92630).
T1 sequence (Q92630 whole entry): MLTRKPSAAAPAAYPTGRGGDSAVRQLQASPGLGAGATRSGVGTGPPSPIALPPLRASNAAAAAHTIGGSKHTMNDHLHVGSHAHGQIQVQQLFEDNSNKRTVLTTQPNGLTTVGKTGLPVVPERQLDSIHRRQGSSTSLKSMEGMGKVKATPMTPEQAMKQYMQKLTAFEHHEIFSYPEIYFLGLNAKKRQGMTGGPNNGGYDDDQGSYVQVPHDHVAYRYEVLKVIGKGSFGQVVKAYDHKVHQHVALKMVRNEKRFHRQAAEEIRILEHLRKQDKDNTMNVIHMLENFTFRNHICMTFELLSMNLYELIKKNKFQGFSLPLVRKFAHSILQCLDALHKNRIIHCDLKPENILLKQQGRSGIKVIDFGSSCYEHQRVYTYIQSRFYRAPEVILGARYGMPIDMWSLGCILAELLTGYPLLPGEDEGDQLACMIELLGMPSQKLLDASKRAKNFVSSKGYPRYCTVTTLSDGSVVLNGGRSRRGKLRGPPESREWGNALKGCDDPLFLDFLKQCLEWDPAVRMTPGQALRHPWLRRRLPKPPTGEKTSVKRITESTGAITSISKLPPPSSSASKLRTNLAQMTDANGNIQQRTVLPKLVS
The assay is described as follows: Inhibition of DYRK2 (unknown origin) using woodtide as substrate after 40 mins in presence of [gamma-33P]ATP by microbeta scintillation counting.

In assay [6] the target is Dual specificity tyrosine-phosphorylation-regulated kinase 1B (Homo sapiens, UniProt Q9Y463). The assay is described as follows: Inhibition of DYRK1B (unknown origin) using woodtide as substrate after 40 mins in presence of [gamma-33P]ATP by microbeta scintillation counting.
Assay [7] in a line: Antimigratory activity in patient-derived RN1 cells assessed as velocity of migration at 5 uM measured up to 20 hrs by wound scratch assay (reference value: 937 to 1174 micrometer/hr). The class given is functional, Homo sapiens. Summed up:
as §1

The target of assay [8] is Mitogen-activated protein kinase 14 (Homo sapiens) (UniProt Q16539). As to the kind of experiment: Stabilization of MAPK p38alpha in human U251 cell lysate at 10 uM preincubated for 1 hr followed by incubation at 40 to 70 degreeC for 3 mins by cellular thermal shift assay.
For assay [9], the target named is T2, Dual specificity tyrosine-phosphorylation-regulated kinase 1A (Homo sapiens, UniProt Q13627). As to the kind of experiment: Inhibition of DYRK1A (unknown origin) using woodtide as substrate after 10 mins in presence of [gamma-33P]ATP by microbeta scintillation counting.
For assay [10], the system named is U-251. As to the kind of experiment: Antiinvasive activity in human U251 cells assessed as velocity of invasion at 1 uM measured up to 20 hrs by matrigel assay (reference value: 1151 to 1710 micrometer/hr). The class given is functional.
For assay [11], the target named is T3, Dual specificity tyrosine-phosphorylation-regulated kinase 2 (Homo sapiens) (UniProt Q92630).
T3 sequence (whole entry): T1 sequence (Q92630 whole entry)
As to the kind of experiment: Stabilization of DYRK2 in human U251 cell lysate at 10 uM preincubated for 1 hr followed by incubation at 40 to 70 degreeC for 3 mins by cellular thermal shift assay.

In assay [12] the test system is U-251. As to the kind of experiment: Cytotoxicity against human U251 cells assessed as reduction in cell viability after 3 days by Alamar blue assay. The class given is functional, cell-based. Particulars: U-251, 72 h. A general note: The colour change of resazurin is a common sign of viable cells or microbes.
The target of assay [13] is T2, Dual specificity tyrosine-phosphorylation-regulated kinase 1A. The assay is described as follows: Stabilization of DYRK1A in human U251 cell lysate at 10 uM preincubated for 1 hr followed by incubation at 40 to 70 degreeC for 3 mins by cellular thermal shift assay.
For assay [14], the system named is U-251. As to the kind of experiment: Antimigratory activity in human U251 cells assessed as velocity of migration at 10 uM measured up to 20 hrs by wound scratch assay (reference value: 2159 to 2653 micrometer/hr). In kind it is functional. Summed up:
as §1

Dual specificity tyrosine-phosphorylation-regulated kinase 1B, sequence (Q9Y463 whole entry): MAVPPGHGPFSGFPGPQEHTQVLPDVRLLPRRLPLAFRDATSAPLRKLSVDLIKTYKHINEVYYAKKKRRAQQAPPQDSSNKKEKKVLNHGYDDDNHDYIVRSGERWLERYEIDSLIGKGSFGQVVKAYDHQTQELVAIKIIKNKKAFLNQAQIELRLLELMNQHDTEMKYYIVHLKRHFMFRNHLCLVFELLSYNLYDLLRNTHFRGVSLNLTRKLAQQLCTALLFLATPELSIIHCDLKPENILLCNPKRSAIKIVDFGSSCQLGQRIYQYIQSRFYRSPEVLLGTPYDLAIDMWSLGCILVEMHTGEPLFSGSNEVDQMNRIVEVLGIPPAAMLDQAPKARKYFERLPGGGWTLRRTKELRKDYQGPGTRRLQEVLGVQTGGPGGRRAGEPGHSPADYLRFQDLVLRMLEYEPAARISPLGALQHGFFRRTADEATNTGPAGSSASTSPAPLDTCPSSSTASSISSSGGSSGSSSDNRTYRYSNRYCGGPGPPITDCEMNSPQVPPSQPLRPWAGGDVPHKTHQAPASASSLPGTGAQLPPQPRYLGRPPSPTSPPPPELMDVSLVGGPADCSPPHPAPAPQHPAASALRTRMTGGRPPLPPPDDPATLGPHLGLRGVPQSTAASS
Mitogen-activated protein kinase 14 (Homo sapiens), sequence (Q16539 whole entry): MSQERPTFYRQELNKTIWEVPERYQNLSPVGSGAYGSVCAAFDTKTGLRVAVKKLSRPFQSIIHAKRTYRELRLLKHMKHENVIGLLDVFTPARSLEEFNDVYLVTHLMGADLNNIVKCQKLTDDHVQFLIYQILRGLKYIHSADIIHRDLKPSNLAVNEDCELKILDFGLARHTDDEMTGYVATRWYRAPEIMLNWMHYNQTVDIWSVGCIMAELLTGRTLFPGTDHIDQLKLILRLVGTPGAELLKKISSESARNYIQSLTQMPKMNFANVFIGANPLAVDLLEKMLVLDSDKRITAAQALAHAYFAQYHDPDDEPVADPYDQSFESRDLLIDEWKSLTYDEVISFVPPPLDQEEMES

As to `Nc1ccc(-c2cnc3[nH]cc(-c4ccc(O)cc4)c3c2)cc1`, the negative-log EC50 (pEC50) in the assay on A 172 [1] and in the assay on U-251 [12] was 5.34 to 5.80 throughout. In the assay on A 172 [2], the inhibition entry was “Dose-dependent effect”. The compound further came in with an inhibition at 5 µM in assay [3] greater than 75%. Further, the Activity with A 172 [4] is recorded as 1538 um/hr; in [7], 118 um/hr; in the assay on U-251 [10], 1139 um/hr; in the assay on U-251 [14], 129 um/hr. The negative-log IC50 (pIC50) in assay [5] was 6.25; in assay [6], 7.49; in [9], 7.37. For the same compound, in assay [8], the result was inactive. Moreover, the outcome in [11] and in [13] was Active.

As a reminder, the pEC50 is the negative decadic logarithm of the EC50, by convention in mol/L. Usually inhibition stands for the relative decrease from the control value, in per cent. One may read the pIC50 as the IC50 on a negative log10 scale, so that one unit is a factor of ten.
